How the values were obtained:
PC-3 = experiment: Cytotoxicity against human PC3 cells; type: cell-based
HeLa = experiment: Cytotoxicity against human HeLa cells; type: cell-based
MCF7 = experiment: Cytotoxicity against human MCF7 cells; type: cell-based
Micrococcus luteus = experiment: Antimicrobial activity against Micrococcus luteus ATCC 10240 after 24 hrs by Kirby-Bauer agar diffusion assay; type: functional
Procedure, shortened: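 Modified Kirby-Bauer well diffusion. Overnight LB cultures (18–24 h) were standardized in 0.9% saline to 0.5 McFarland and mixed into melted MHII agar at 47–50 °C, giving ~5×10³ CFU/mL. 9 mm wells received 50 µL of 2.0 mM compound in 10:1 MeOH:DMSO. Plates were incubated 24 h at 37 °C, then growth-inhibition zone diameter was measured (mm) by caliper.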

Row | SMILES | Activity (PC-3) | Activity (HeLa) | Activity (MCF7) | diameter of the inhibition zone (DIZ) (Micrococcus luteus)
1 | C=C(C)C(CC/C(C)=C/CO)N(O)c1ccc(Br)cn1 (racemic) | Non-toxic | Non-toxic | Non-toxic | >14 mm
2 | O=Nc1ncc(Cl)cc1Cl | Non-toxic | Non-toxic | Non-toxic | <=14 mm
3 | Cc1ccnc(N=O)c1 | Non-toxic | Non-toxic | Non-toxic | <=14 mm
4 | C[C@H](NC(=O)OC(C)(C)C)C(=O)NO | Non-toxic | Non-toxic | Non-toxic | <=14 mm
5 | Cc1cccc(N2OC3C=CC2C3)n1 (racemic) | Non-toxic | Non-toxic | Non-toxic | <=14 mm
6 | Cc1cccc(N2OC3C=CC2CC3)n1 (racemic) | Non-toxic | Non-toxic | Non-toxic | <=14 mm
7 | O[C@@H]1C=C[C@@H](N(O)c2ccc(Br)cn2)C1 (racemic) | Non-toxic | Non-toxic | Non-toxic | >14 mm
8 | O=C(NO)c1ccccc1 [BENZOHYDROXAMATE] | Non-toxic | Non-toxic | Non-toxic | <=14 mm
9 | O=Nc1ncc(C(F)(F)F)cc1Cl | Non-toxic | Non-toxic | Non-toxic | <=14 mm
10 | C=CCO[C@@H]1C=CCC[C@H]1N(O)c1ccc(Br)cn1 (racemic) | Non-toxic | Non-toxic | Non-toxic | >14 mm
11 | O=Nc1ccc(Br)cn1 | Non-toxic | Non-toxic | Non-toxic | <=14 mm
12 | O[C@@H]1C=CC[C@H]1N(O)c1ccc(Br)cn1 (racemic) | Non-toxic | Non-toxic | Non-toxic | >14 mm
13 | Cc1cc(N=O)no1 | Non-toxic | Non-toxic | Non-toxic | <=14 mm
14 | Cc1nc(N=O)ccc1Br | Non-toxic | Non-toxic | Non-toxic | <=14 mm
15 | Brc1ccc(N2OC3C=CC2CC3)nc1 (racemic) | Non-toxic | Non-toxic | Non-toxic | <=14 mm
16 | C=CCN(OCc1ccc(OC)cc1)c1ccccn1 | Non-toxic | Non-toxic | Non-toxic | <=14 mm
17 | CC(C)(C)O[C@@H]1C=CCC[C@H]1N(O)c1ccc(Br)cn1 (racemic) | Non-toxic | Non-toxic | Non-toxic | >14 mm
18 | C=C(CCC=C(C)C)C(CO)N(O)c1ccc(Br)cn1 (racemic) | Non-toxic | Non-toxic | Non-toxic | >14 mm
19 | COc1ccc(CON(Cc2cccc(Oc3ccccc3)c2)c2ccccn2)cc1 | Non-toxic | Non-toxic | Non-toxic | <=14 mm
20 | CC1=CCCCC1N(O)c1cc(C)on1 (racemic) | Non-toxic | Non-toxic | Non-toxic | >14 mm
21 | COc1ccc(CON(C)c2ccccn2)cc1 | Non-toxic | Non-toxic | Non-toxic | <=14 mm
22 | Cc1cc(N2OC3C=CC2C3)no1 (racemic) | Non-toxic | Non-toxic | Non-toxic | <=14 mm
23 | CC(C)(C)OC(=O)N1OC2C=CC1C2 (racemic) | Non-toxic | Non-toxic | Non-toxic | <=14 mm
24 | Cc1cc(N(O)[C@H]2CC=C[C@@H]2OC(C)(C)C)no1 (racemic) | Non-toxic | Non-toxic | Non-toxic | >14 mm
25 | CCCN(OCc1ccc(OC)cc1)c1ccccn1 | Non-toxic | Non-toxic | Non-toxic | <=14 mm

Row | SMILES | Activity (PC-3) | Activity (HeLa) | Activity (MCF7) | diameter of the inhibition zone (DIZ) (Micrococcus luteus)
26 | COc1ccc(CON(CCc2ccccc2)c2ccccn2)cc1 | Non-toxic | Non-toxic | Non-toxic | <=14 mm
27 | CC(C)(C)OC1C=C[C@@H](N(O)c2ccc(Cl)cn2)C1 (mixture of isomers) | Non-toxic | Non-toxic | Non-toxic | >14 mm
28 | CC(C)OC1C=C[C@@H](N(O)c2ccc(Cl)cn2)C1 (mixture of isomers) | Non-toxic | Non-toxic | Non-toxic | >14 mm
29 | Cc1cccc(N=O)n1 | Non-toxic | Non-toxic | Non-toxic | <=14 mm
30 | CC(C)O[C@@H]1C=CCC[C@H]1N(O)c1ccc(Br)cn1 (racemic) | Non-toxic | Non-toxic | Non-toxic | >14 mm
31 | COC1C=C[C@@H](N(O)c2cc(C)on2)C1 (mixture of isomers) | Non-toxic | Non-toxic | Non-toxic | >14 mm
32 | CC(C)O[C@@H]1C=C[C@@H](N(O)c2ccc(Br)cn2)CC1 (relative stereo) | Non-toxic | Non-toxic | Non-toxic | >14 mm
33 | O[C@H]1C=C[C@@H](N(O)c2ccc(Br)cn2)C1 (racemic) | Non-toxic | Non-toxic | Non-toxic | >14 mm
34 | O=Nc1ccc2ccccc2n1 | Non-toxic | Non-toxic | Non-toxic | <=14 mm
35 | CC(C)C[C@H](NC(=O)OC(C)(C)C)C(=O)NO | Non-toxic | Non-toxic | Non-toxic | <=14 mm
36 | C=CCO[C@@H]1C=C[C@@H](N(O)c2ccc(Br)cn2)CC1 (racemic) | Non-toxic | Non-toxic | Non-toxic | >14 mm
37 | CO[C@@H]1C=CC[C@H]1N(O)c1ccc(Cl)cn1 (racemic) | Non-toxic | Non-toxic | Non-toxic | >14 mm
38 | O=C(Cc1ccccc1)N1OC2C=CC1CC2 (racemic) | Non-toxic | Non-toxic | Non-toxic | <=14 mm
39 | COc1ccc(CON(Cc2ccc(C(F)(F)F)cc2)c2ccccn2)cc1 | Non-toxic | Non-toxic | Non-toxic | <=14 mm
40 | CO[C@@H]1C=C[C@@H](N(O)C(=O)OC(C)(C)C)C1 (racemic) | Non-toxic | Non-toxic | Non-toxic | <=14 mm
41 | CO[C@@H]1C=C[C@@H](N(O)C(=O)Cc2ccccc2)CC1 (racemic) | Non-toxic | Non-toxic | Non-toxic | <=14 mm
42 | CO[C@@H]1C=CC[C@H]1N(O)C(=O)OC(C)(C)C (racemic) | Non-toxic | Non-toxic | Non-toxic | <=14 mm
43 | CO[C@@H]1C=CC[C@H]1N(O)c1ccc(Br)cn1 (racemic) | Non-toxic | Non-toxic | Non-toxic | >14 mm
44 | CC(C)(C)O[C@@H]1C=C[C@@H](N(O)c2ccc(Br)cn2)CC1 (racemic) | Non-toxic | Non-toxic | Non-toxic | >14 mm
45 | COC1C=C[C@@H](N(O)c2cccc(C)n2)C1 (mixture of isomers) | Non-toxic | Non-toxic | Non-toxic | >14 mm
46 | COc1ccc(CON(Cc2ccccc2)c2cccnc2)cc1 | Non-toxic | Non-toxic | Non-toxic | –
47 | O=C(Cc1ccccc1)NO [PHENYLACETOHYDROXAMIC ACID] | Non-toxic | Non-toxic | Non-toxic | <=14 mm
48 | Clc1ccc(N2OC3C=CC2C3)nc1 (racemic) | Non-toxic | Non-toxic | Non-toxic | <=14 mm
49 | COc1ccc(CON(Cc2ccccc2)Cc2ccccn2)cc1 | Non-toxic | Non-toxic | Non-toxic | –

Reference: ChEMBL document CHEMBL1914331, “N-O chemistry for antibiotics: discovery of N-alkyl-N-(pyridin-2-yl)hydroxylamine scaffolds as selective antibacterial agents using nitroso Diels-Alder and ene chemistry” (J Med Chem, 2011)
